Measured values published in ChEMBL document CHEMBL4689842, “EUbOPEN Chemogenomics Library wave 1” (2021).

Tested on: HEK-293T
Test: Multiplex assay against HEK293T;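 as to Population Tubulin-Different-Phenotype (%): share of the cells with healthy nuclei that show this phenotype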
Format: toxicity, cell-based
Conditions: human
In short: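 Hoechst33342, BioTracker Green Microtubule Cytoskeleton Dye, MitoTracker Red and Annexin V Alexa Fluor 680 were added to live cells at seeding, and imaging on a CQ1 microscope at 37°C and 5% CO2 followed compound addition. Gating by CellPathfinder machine learning separated cells into Hoechst high-intensity objects or normal cells, then normal cells into healthy, pyknosed or fragmented nuclei, then pyknosed cells into mitotic or apoptotic. Per cents of healthy-nucleus cells are reported for the tubulin, mitochondrial-mass and membrane-permeability phenotypes.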

[1] = 12 h, 1 µM, compound concentration 1 uM, replicate 1
[2] = 12 h, 1 µM, compound concentration 1 uM, replicate 2
[3] = 12 h, 10 µM, compound concentration 10 uM, replicate 1
[4] = 12 h, 10 µM, compound concentration 10 uM, replicate 2
[5] = 24 h, 1 µM, compound concentration 1 uM, replicate 1
[6] = 24 h, 1 µM, compound concentration 1 uM, replicate 2
[7] = 24 h, 10 µM, compound concentration 10 uM, replicate 1
[8] = 24 h, 10 µM, compound concentration 10 uM, replicate 2
[9] = 48 h, 1 µM, compound concentration 1 uM, replicate 1
[10] = 48 h, 1 µM, compound concentration 1 uM, replicate 2
[11] = 48 h, 10 µM, compound concentration 10 uM, replicate 1
[12] = 48 h, 10 µM, compound concentration 10 uM, replicate 2

Compound: C[C@@H](Oc1cc(-n2cnc3ccc(CN4CCN(C)CC4)cc32)sc1C(N)=O)c1ccccc1C(F)(F)F [GSK-461364]
- Population Apoptotic (%) [1]: 62%
- Population Fragmented Nuclei (%) [1]: 14%
- Population Healthy Nuclei (%) [1]: 19%
- Population Hoechst High Intensity Objects (%) [1]: 17%
- Population Membrane Permeable-Phenotype (%) [1]: 5%
- Population Mitochondria Different-Phenotype (%) [1]: 98%
- Population Mitotic Cells (%) [1]: 37%
- Population Normal (%) [1]: 82%
- Population Pyknosed Nuclei (%) [1]: 65%
- Population Tubulin-Different-Phenotype (%) [1]: 96%
- Total Cell Count [1]: 322
- Population Apoptotic (%) [2]: 27%
- Population Fragmented Nuclei (%) [2]: 10%
- Population Healthy Nuclei (%) [2]: 33%
- Population Hoechst High Intensity Objects (%) [2]: 4%
- Population Membrane Permeable-Phenotype (%) [2]: 20%
- Population Mitochondria Different-Phenotype (%) [2]: 60%
- Population Mitotic Cells (%) [2]: 72%
- Population Normal (%) [2]: 95%
- Population Pyknosed Nuclei (%) [2]: 56%
- Population Tubulin-Different-Phenotype (%) [2]: 71%
- Total Cell Count [2]: 142
- Population Apoptotic (%) [3]: 80%
- Population Fragmented Nuclei (%) [3]: 16%
- Population Healthy Nuclei (%) [3]: 11%
- Population Hoechst High Intensity Objects (%) [3]: 22%
- Population Membrane Permeable-Phenotype (%) [3]: 7%
- Population Mitochondria Different-Phenotype (%) [3]: 100%
- Population Mitotic Cells (%) [3]: 19%
- Population Normal (%) [3]: 77%
- Population Pyknosed Nuclei (%) [3]: 71%
- Population Tubulin-Different-Phenotype (%) [3]: 74%
- Total Cell Count [3]: 294
- Population Apoptotic (%) [4]: 66%
- Population Fragmented Nuclei (%) [4]: 11%
- Population Healthy Nuclei (%) [4]: 14%
- Population Hoechst High Intensity Objects (%) [4]: 10%
- Population Membrane Permeable-Phenotype (%) [4]: 12%
- Population Mitochondria Different-Phenotype (%) [4]: 75%
- Population Mitotic Cells (%) [4]: 33%
- Population Normal (%) [4]: 89%
- Population Pyknosed Nuclei (%) [4]: 73%
- Population Tubulin-Different-Phenotype (%) [4]: 62%
- Total Cell Count [4]: 187
- Population Apoptotic (%) [5]: 66%
- Population Fragmented Nuclei (%) [5]: 14%
- Population Healthy Nuclei (%) [5]: 22%
- Population Hoechst High Intensity Objects (%) [5]: 16%
- Population Membrane Permeable-Phenotype (%) [5]: 0%
- Population Mitochondria Different-Phenotype (%) [5]: 98%
- Population Mitotic Cells (%) [5]: 33%
- Population Normal (%) [5]: 83%
- Population Pyknosed Nuclei (%) [5]: 62%
- Population Tubulin-Different-Phenotype (%) [5]: 96%
- Total Cell Count [5]: 321
- Population Apoptotic (%) [6]: 38%
- Population Fragmented Nuclei (%) [6]: 8%
- Population Healthy Nuclei (%) [6]: 43%
- Population Hoechst High Intensity Objects (%) [6]: 3%
- Population Membrane Permeable-Phenotype (%) [6]: 12%
- Population Mitochondria Different-Phenotype (%) [6]: 54%
- Population Mitotic Cells (%) [6]: 61%
- Population Normal (%) [6]: 96%
- Population Pyknosed Nuclei (%) [6]: 47%
- Population Tubulin-Different-Phenotype (%) [6]: 75%
- Total Cell Count [6]: 154
- Population Apoptotic (%) [7]: 81%
- Population Fragmented Nuclei (%) [7]: 26%
- Population Healthy Nuclei (%) [7]: 10%
- Population Hoechst High Intensity Objects (%) [7]: 25%
- Population Membrane Permeable-Phenotype (%) [7]: 4%
- Population Mitochondria Different-Phenotype (%) [7]: 100%
- Population Mitotic Cells (%) [7]: 18%
- Population Normal (%) [7]: 74%
- Population Pyknosed Nuclei (%) [7]: 63%
- Population Tubulin-Different-Phenotype (%) [7]: 45%
- Total Cell Count [7]: 298
- Population Apoptotic (%) [8]: 86%
- Population Fragmented Nuclei (%) [8]: 12%
- Population Healthy Nuclei (%) [8]: 25%
- Population Hoechst High Intensity Objects (%) [8]: 5%
- Population Membrane Permeable-Phenotype (%) [8]: 0%
- Population Mitochondria Different-Phenotype (%) [8]: 97%
- Population Mitotic Cells (%) [8]: 13%
- Population Normal (%) [8]: 94%
- Population Pyknosed Nuclei (%) [8]: 62%
- Population Tubulin-Different-Phenotype (%) [8]: 63%
- Total Cell Count [8]: 207
- Population Apoptotic (%) [9]: 66%
- Population Fragmented Nuclei (%) [9]: 22%
- Population Healthy Nuclei (%) [9]: 18%
- Population Hoechst High Intensity Objects (%) [9]: 22%
- Population Membrane Permeable-Phenotype (%) [9]: 2%
- Population Mitochondria Different-Phenotype (%) [9]: 95%
- Population Mitotic Cells (%) [9]: 33%
- Population Normal (%) [9]: 77%
- Population Pyknosed Nuclei (%) [9]: 59%
- Population Tubulin-Different-Phenotype (%) [9]: 97%
- Total Cell Count [9]: 325
- Population Apoptotic (%) [10]: 67%
- Population Fragmented Nuclei (%) [10]: 10%
- Population Healthy Nuclei (%) [10]: 60%
- Population Hoechst High Intensity Objects (%) [10]: 2%
- Population Membrane Permeable-Phenotype (%) [10]: 6%
- Population Mitochondria Different-Phenotype (%) [10]: 53%
- Population Mitotic Cells (%) [10]: 32%
- Population Normal (%) [10]: 97%
- Population Pyknosed Nuclei (%) [10]: 28%
- Population Tubulin-Different-Phenotype (%) [10]: 76%
- Total Cell Count [10]: 191
- Population Apoptotic (%) [11]: 77%
- Population Fragmented Nuclei (%) [11]: 27%
- Population Healthy Nuclei (%) [11]: 4%
- Population Hoechst High Intensity Objects (%) [11]: 26%
- Population Membrane Permeable-Phenotype (%) [11]: 11%
- Population Mitochondria Different-Phenotype (%) [11]: 100%
- Population Mitotic Cells (%) [11]: 22%
- Population Normal (%) [11]: 73%
- Population Pyknosed Nuclei (%) [11]: 68%
- Population Tubulin-Different-Phenotype (%) [11]: 55%
- Total Cell Count [11]: 287
- Population Apoptotic (%) [12]: 79%
- Population Fragmented Nuclei (%) [12]: 12%
- Population Healthy Nuclei (%) [12]: 31%
- Population Hoechst High Intensity Objects (%) [12]: 10%
- Population Membrane Permeable-Phenotype (%) [12]: 0%
- Population Mitochondria Different-Phenotype (%) [12]: 98%
- Population Mitotic Cells (%) [12]: 20%
- Population Normal (%) [12]: 89%
- Population Pyknosed Nuclei (%) [12]: 55%
- Population Tubulin-Different-Phenotype (%) [12]: 56%
- Total Cell Count [12]: 204
